Data as given in ChEMBL document CHEMBL4334549, “Functionalized Naphthalimide-4-aminoquinoline Conjugates as Promising Antiplasmodials, with Mechanistic Insights” (ACS Med Chem Lett, 2020).
Activity calls are given as the source filed them. The calls are words filed in the database; no cut-off is given here.

Key:
Vero = assay: Cytotoxicity against African green monkey Vero cells measured after 24 hrs by resazurin dye based fluorescence assay; type: cell-based; conditions: Chlorocebus sabaeus
Plasmodium falciparum [1] = assay: Antiplasmodial activity against D-sorbitol synchronized ring stage of chloroquine-resistant Plasmodium falciparum W2 assessed as parasite growth inhibition measured after 48 hrs by YOYO-1 dye based FACSort flow cytometry analysis; type: functional, organism-based; conditions: W2, 48 h
[2] = Selectivity index, ratio of IC50 for African green monkey Vero cells to IC50 for D-sorbitol synchronized ring stage of chloroquine-resistant Plasmodium falciparum W2; type: toxicity; conditions: read-out: Ratio IC50
Heme [3] = assay: Binding affinity to monomeric heme assessed as heme-compound complex formation by measuring shifting and broadening of the peaks by 1H-NMR analysis
Heme [4] = assay: Binding affinity to monomeric heme assessed as decrease in band intensity in HEPES buffer in aqueous DMSO solution at pH 7.4 by UV-vis spectrophotometric titration analysis
Outline: (§1)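 Monomeric hemin (12 μM) in 40% DMSO with 0.02 M HEPES, pH 7.4, was titrated with compound at 0–18 μM. The drop in the 401 nm monomeric-heme band was followed by UV-vis. Log K was obtained by nonlinear least-squares fitting of the titration curves. A DMSO solvent control was included.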

Heme [5] = assay: Binding affinity to monomeric heme assessed as binding constant in MES buffer in aqueous DMSO solution at pH 5.6 by UV-vis spectrophotometric titration analysis
Outline: (§2)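 Monomeric hemin (12 μM) in aqueous DMSO with 0.02 M MES, pH 5.6, was titrated with compound at 0–16 μM. Loss of the 401 nm monomeric-heme absorbance was monitored by UV-vis. Binding constant (log K) came from nonlinear least-squares fitting of the titration curves, with a DMSO solvent control.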

Heme [6] = assay: Binding affinity to monomeric heme assessed as heme-compound complex formation at 1:1 ratio in aqueous DMSO solution at 5 micromol by mass spectrometry analysis
Heme [7] = assay: Binding affinity to monomeric heme assessed as binding constant in HEPES buffer in aqueous DMSO solution at pH 7.4 by UV-vis spectrophotometric titration analysis; outline: as §1
Plasmodium falciparum [8] = assay: Potency index, ratio of chloroquine IC50 to compound IC50 for antiplasmodial activity against D-sorbitol synchronized ring stage of chloroquine-resistant Plasmodium falciparum W2 assessed as parasite growth inhibition measured after 48 hrs by YOYO-1 dye based FACSort flow cytometry analysis; type: functional
Heme [9] = assay: Binding affinity to monomeric heme assessed as decrease in band intensity in MES buffer in aqueous DMSO solution at pH 5.6 by UV-vis spectrophotometric titration analysis; outline: as §2
Plasmodium falciparum [10] = assay: Antiplasmodial activity against sorbitol synchronized CQ-resistant Plasmodium falciparum W2 assessed as parasite growth inhibition after 48 hrs by SYBR Green I-based fluorescence assay; conditions: W2, 48 h

Compound	IC50 (Vero)	IC50 (Plasmodium falciparum [1])	selectivity ratio [2]	also measured
O=C1c2cccc3c(Br)ccc(c23)C(=O)N1CCCNc1ccnc2cc(Cl)ccc12	10.7 µM	0.0597 µM	179	–
O=C1c2cccc3c(N4CCN(CCO)CC4)ccc(c23)C(=O)N1CCCNc1ccnc2cc(Cl)ccc12	64.8 µM	0.0154 µM	4190	Activity (Heme [3]): Active; Activity (Heme [4]): Active; log K (Heme [5]): 6.06; Activity (Heme [6]): Active; log K (Heme [7]): 6.33; Ratio IC50 (Plasmodium falciparum [8]): 15; Activity (Heme [9]): Active
O=C1c2cccc3cccc(c23)C(=O)N1CCNc1ccnc2cc(Cl)ccc12	249 µM	0.056 µM	4440	–
O=C1c2cccc3c(N4CCOCC4)ccc(c23)C(=O)N1CCNc1ccnc2cc(Cl)ccc12	26.8 µM	0.121 µM	221	–
O=C1c2cccc3cccc(c23)C(=O)N1CCCCNc1ccnc2cc(Cl)ccc12	7.58 µM	0.0407 µM	186	–
O=C1c2cccc3cccc(c23)C(=O)N1CCCNc1ccnc2cc(Cl)ccc12	3.14 µM	0.147 µM	21.4	–
O=C1c2cccc3c(N4CCCCC4)ccc(c23)C(=O)N1CCCCCCNc1ccnc2cc(Cl)ccc12	185 µM	0.13 µM	1420	–
O=C1c2cccc3c(N4CCN(CCO)CC4)ccc(c23)C(=O)N1CCCCCCNc1ccnc2cc(Cl)ccc12	13.1 µM	0.12 µM	109	–
O=C1OC(=O)c2cccc3cccc1c23 [1,8-NAPHTHALIC ANHYDRIDE]	505 µM	> 10 µM	–	–
O=C1c2cccc3c(Br)ccc(c23)C(=O)N1CCCCCCNc1ccnc2cc(Cl)ccc12	186 µM	0.162 µM	1150	–
O=C1c2cccc3c(N4CCCCC4)ccc(c23)C(=O)N1CCCCCCCCNc1ccnc2cc(Cl)ccc12	176 µM	0.438 µM	401	–
O=C1c2cccc3c(N4CCCCC4)ccc(c23)C(=O)N1CCCNc1ccnc2cc(Cl)ccc12	200 µM	0.0512 µM	3910	–
O=C1c2cccc3c(N4CCCCC4)ccc(c23)C(=O)N1CCCCNc1ccnc2cc(Cl)ccc12	33.8 µM	0.0961 µM	352	–
O=C1c2cccc3c(Br)ccc(c23)C(=O)N1CCCCCCCCNc1ccnc2cc(Cl)ccc12	177 µM	0.562 µM	315	–
O=C1c2cccc3cccc(c23)C(=O)N1CCCCCCNc1ccnc2cc(Cl)ccc12	218 µM	0.39 µM	560	–
O=C1c2cccc3c(Br)ccc(c23)C(=O)N1CCCCNc1ccnc2cc(Cl)ccc12	13.9 µM	0.0533 µM	262	–
CC(C)[C@@H](C(=O)N[C@H](Cc1ccccc1)[C@@H](O)CN1CCN(Cc2ccc(Br)cc2)CC1)N1C(=O)c2ccccc2C1=O	–	–	–	IC50 (Plasmodium falciparum [10]): 3.01 µM
O=C1c2cccc3c(N4CCOCC4)ccc(c23)C(=O)N1CCCCCCCCNc1ccnc2cc(Cl)ccc12	175 µM	3.97 µM	44.1	–
O=C1c2cccc3c(Br)ccc(c23)C(=O)N1CCNc1ccnc2cc(Cl)ccc12	7.79 µM	0.053 µM	147	–
O=C1c2cccc3c(N4CCN(CCO)CC4)ccc(c23)C(=O)N1CCCCCCCCNc1ccnc2cc(Cl)ccc12	171 µM	0.215 µM	797	–
O=C1c2cccc3cccc(c23)C(=O)N1CCCCCCCCNc1ccnc2cc(Cl)ccc12	206 µM	0.357 µM	576	–
O=C1OC(=O)c2ccc(Br)c3cccc1c23	361 µM	> 10 µM	–	–
O=C1c2cccc3c(N4CCN(CCO)CC4)ccc(c23)C(=O)N1CCCCNc1ccnc2cc(Cl)ccc12	31.9 µM	0.0201 µM	1580	–
O=C1c2cccc3c(N4CCOCC4)ccc(c23)C(=O)N1CCCNc1ccnc2cc(Cl)ccc12	69 µM	0.0669 µM	1030	–
O=C1c2cccc3c(N4CCCCC4)ccc(c23)C(=O)N1CCNc1ccnc2cc(Cl)ccc12	126 µM	0.149 µM	851	–
O=C1c2cccc3c(N4CCOCC4)ccc(c23)C(=O)N1CCCCCCNc1ccnc2cc(Cl)ccc12	184 µM	0.0842 µM	–	–
O=C1c2cccc3c(N4CCOCC4)ccc(c23)C(=O)N1CCCCNc1ccnc2cc(Cl)ccc12	12.5 µM	0.237 µM	52.6	–
O=C1c2cccc3c(N4CCN(CCO)CC4)ccc(c23)C(=O)N1CCNc1ccnc2cc(Cl)ccc12	45.2 µM	0.0411 µM	1100	–
